# Screening data as filed in PubChem BioAssay.
# Shown are actives, neighbours in structure and some others; about 4.1% of the full set was active somewhere.
# HCV NS3 hel inh – blocks Hepatitis C virus NS3 helicase unwinding | inhibition, % at 10.9 µM | actives 0.56% (n = 290,000) | NS3 helicase DNA unwinding, Cy5 molecular beacon fluorescence | AID 1800;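 active = inhibition above the mean of all tested compounds plus 3 SD, set per campaign, cut at about 35% in these data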;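 note: 0% = DMSO wells and 100% = thioflavine S control wells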
#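 System: NS3 helicase fragment of HCV / Schedule: 1 h at 25 °C / Control set: DMSO alone as 0% and 110 µM thioflavine S as 100% / Reagent: Cy5/quencher beacon DNA duplex and ATP to start / Technique: Cy5 fluorescence / Replication: singlicate / Evaluation: % inhibition of end-to-start signal ratio versus controls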
# MEKK2 WT-MEK5 – raises or lowers MEK5 binding to wildtype human MEKK2 PB1 domain; Q9Y2U5; actives 1.1% (n = 290,000); AID 1531; bead flow cytometry, Alexa488-MEK5 binding to MEKK2 WT; actives lie on both sides; binding response (% of control), % at 10 µM; in the data active = binding response below about 67% or above about 130%
# FID counter – counter-screen for HCV NS3 helicase inhibitors: DNA intercalator displacement. inhibition, % at 7.9 µM. DNA fluorescent intercalator displacement, fluorescence. actives 0.17% (n = 290,000). AID 1845; in the data active = inhibition above about 37%;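 note: 0% = vehicle and 100% = reference compound; higher means more ethidium bromide displaced from hairpin DNA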
# MEKK3 PB1 HTS – modulators (inhibitors or enhancers) of MEK5 binding to human MEKK3 PB1 domain; Q99759; bead-based flow cytometry, Alexa488-MEK5 binding to MEKK3; actives lie on both sides; 0 = blocked by unlabeled MEK5, 100 = vehicle; binding response (% of control), % at 10 µM; actives 1.4% (n = 290,000); AID 1529;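 active = binding response more than 3 SD above or below the average of its plate-row segment, actives on both sides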;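 note: Alexa488 bead fluorescence after subtracting the streptavidin-only scavenger bead signal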
# Target sequence (Q99759 whole entry, looked up, the tested form may be a part): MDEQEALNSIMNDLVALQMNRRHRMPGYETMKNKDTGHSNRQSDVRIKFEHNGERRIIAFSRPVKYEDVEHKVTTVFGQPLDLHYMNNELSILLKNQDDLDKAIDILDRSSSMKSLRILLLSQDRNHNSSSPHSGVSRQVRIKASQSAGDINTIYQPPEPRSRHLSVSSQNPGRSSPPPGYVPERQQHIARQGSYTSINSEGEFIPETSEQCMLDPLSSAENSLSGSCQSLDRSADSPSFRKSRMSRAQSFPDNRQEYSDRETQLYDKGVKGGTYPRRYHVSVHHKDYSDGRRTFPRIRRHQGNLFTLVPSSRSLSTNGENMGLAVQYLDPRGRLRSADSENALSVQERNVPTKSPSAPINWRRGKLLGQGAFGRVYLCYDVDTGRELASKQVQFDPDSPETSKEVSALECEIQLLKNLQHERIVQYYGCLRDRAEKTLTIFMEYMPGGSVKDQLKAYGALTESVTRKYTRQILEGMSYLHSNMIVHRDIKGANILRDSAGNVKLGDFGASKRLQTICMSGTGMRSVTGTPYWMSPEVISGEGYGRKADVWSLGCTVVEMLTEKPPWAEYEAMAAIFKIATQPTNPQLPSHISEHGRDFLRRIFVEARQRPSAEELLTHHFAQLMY
# MEKK2 mut-MEK5 – signal of MEK5 binding to mutant human MEKK2 PB1 domain; bead flow cytometry, Alexa488-MEK5 binding to MEKK2 mutant; percent response, % at 10 µM; actives 0.35% (n = 290,000); AID 1530; in the data active = percent response above about 24%, passing the limit was not always enough
# T cruzi repl – blocks replication of Trypanosoma cruzi; actives 1.4% (n = 300,000); inhibition, % (concentration not given with the values); T. cruzi beta-gal in NIH3T3, luminescence, 90 h;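 active = mean inhibition across valid replicates above about 55%, limit read from the data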;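 note: signal also drops with host cell toxicity which is not excluded here; 0% = plate median of DMSO wells and 100% = zero luminescence signal; higher percent means less beta-gal luminescence so fewer parasites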
#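 Assay system: NIH/3T3 fibroblasts plus reporter T. cruzi. Amount: NIH/3T3 cells, 5,000 per well. Buffer or medium: DMEM, 2% fetal bovine serum. Doses: compound pinned at 50 nL/well, DMSO. Schedule: ≥90 h infection period, 3 h prior cell attachment. Signal: luminescent β-galactosidase signal after 60 min lysis. Read-out: parasite load inhibition, %.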
# MEKK2wt confirm – raises or lowers MEK5 binding to wildtype human MEKK2, retest | binding response (% of control), % at 10 µM | AID 1892 | shares compounds with MEKK3 PB1 HTS | bead flow cytometry, Alexa488-MEK5 binding to MEKK2 WT; actives lie on both sides | actives 2.4% (n = 5,900); in the data active = binding response below about 16% or above about 210%; inactive = in between
# MEKK2mut-MEK5 – signal of MEK5 binding to mutant human MEKK2, retest | shares compounds with MEKK3 PB1 HTS | bead flow cytometry, Alexa488-MEK5 binding to MEKK2 mutant | percent response, % at 10 µM | actives 2% (n = 5,900); in the data active = percent response mostly above about 71%, no sharp cut-off; inactive = mostly below about 38%;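 note: higher means compound restores mutant binding toward wildtype level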
# MEKK3 confirm – MEKK3-MEK5 PB1 inhibition, single concentration confirmation; bead flow cytometry, Alexa488-MEK5 binding to MEKK3; hits give low values; binding response (% of control), % at 10 µM; shares compounds with MEKK3 PB1 HTS; actives 1.8% (n = 5,900);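 active = binding response below 72% of control, or above a set upper limit, though filed actives all read lower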;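 note: 100% = DMSO only wells and 0% = binding blocked by excess unlabeled MEK5; lower values mean stronger disruption of MEK5 binding to MEKK3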
# Numbers without * were called inactive; . = not tested or not shown; [ ] = dose if it differs, or a comment.
SMILES,HCV NS3 hel inh,MEKK2 WT-MEK5,FID counter,MEKK3 PB1 HTS,MEKK2 mut-MEK5,T cruzi repl,MEKK2wt confirm,MEKK2mut-MEK5,MEKK3 confirm
CCOc1cc2c(cc1OCC)-n1cccc1C(c1ccc(F)cc1)NC2 (centres undefined),-38,118,14,103,9,20,.,.,.
Cc1onc(-c2c(Cl)cccc2Cl)c1C(=O)Nc1ccc2c(C(F)(F)F)cc(=O)oc2c1,1,99,-2,99,-5,19,.,.,.
C=C1C(=O)O[C@@H]2C[C@@H](C)[C@@H]3C4OC4C(=O)[C@@]3(C)[C@@H](O)[C@H]12 (some centres undefined),.,70,.,69*[inhibitor],4,46,97,-5,101
Clc1ccc(C2NCCc3[nH]cnc32)cc1 (centres undefined),-18,137*,6,109,51*,0,127,12,104
CNCC(O)c1cc(OCc2ccccc2)c(OCc2ccccc2)cc1F (centres undefined),.,138*,.,103,17,2,125,12,104
N#Cc1c(Cl)nc(Cl)c2c1CCN(Cc1ccccc1)C2,-2,114,0,183*,2,0,104,3,99
CCOc1cc2c(cc1OCC)-n1cccc1C(c1ccc(OC(F)F)cc1)NC2 (centres undefined),-68,124,22,107,9,24,.,.,.
NC(N)=N/N=C/c1ccc(N(c2ccccc2)c2ccccc2)cc1,-51,235*,25,114,73*,42,205,63,111
Cc1cccc(OP(N)(=O)Oc2cccc(C)c2)c1,-7,120,-9,132*,29,-17,92,-12,97
CN1CC(C(=O)c2cccc(C(F)(F)F)c2)C(c2ccc(Cl)cc2)C1 (centres undefined),-46,122,16,107,11,28,.,.,.
O=C1NC(=O)N(Cc2ccccc2)C(=O)/C1=C/N1CCCc2ccccc21,17,107,-4,140*,0,-8,89,2,94
CC(=O)O[C@H]1C(=O)[C@@]2(C)C([C@H](OC(=O)c3ccccc3)[C@]3(O)C[C@H](OC(=O)[C@H](O)[C@@H](NC(=O)Cc4ccccc4)c4ccccc4)C(C)=C1C3(C)C)[C@]1(OC(C)=O)CO[C@@H]1C[C@@H]2O (some centres undefined),-48,97,-49,100,0,41,.,.,.
Cc1cccc(OP(=O)(NCc2ccccc2)Oc2cccc(C)c2)c1,-8,113,-29,101,10,14,.,.,.
Cc1cc(OC(=O)c2cccs2)c2c3c(c(=O)oc2c1)CCCC3,1,108,-7,151*,0,-5,100,-3,101
COc1cccc(C2CC3C(=O)C=CC2N3Cc2ccccc2)c1 (centres undefined),7,105,-4,157*,1,5,98,-9,99
COc1ccc2[nH]cc(CCN)c2c1,-7,152*,0,91,14,.,111,12,99
Cc1ccc2c(c1)[C@@H]1CN(C)CC[C@@H]1N2C(=O)Nc1cccc(C(F)(F)F)c1,-6,139*,7,110,26,38,110,5,97
Cc1ccc(C(=O)N[C@@H](C)CN2C3=NC[C@@H](Cc4ccccc4)N3C[C@H]2Cc2ccc(O)cc2)cc1Br,-67,248*,8,108,103*,29,159,61,107
CCNC(=S)N1CCn2cccc2C1c1cccnc1 (centres undefined),-1,97,2,98,-2,30,.,.,.
C=C1C(=O)O[C@@H]2C[C@@H](C)[C@@H]3C=CC(=O)[C@@]3(C)[C@@H](OC(=O)CC(=O)O[C@H]3[C@@H]4C(=C)C(=O)O[C@@H]4C[C@@H](C)[C@@H]4C=CC(=O)[C@]43C)[C@H]12,.,96,.,94,3,51,.,.,.
C=CCn1c(O)c(C(C)=NC(C)c2ccccc2)c(=O)[nH]c1=O (centres undefined),11,96,-23,96,-2,13,.,.,.
O=C1NC(=O)N(Cc2ccccc2)C(=O)/C1=C/c1cnc(-c2ccccc2)nc1,17,86,-11,94,-12,-1,.,.,.
CC(N)Cc1c[nH]c2ccc(OCc3cccs3)cc12 (centres undefined),.,140*,.,119,11,19,108,7,104
Cn1c(O)c(C(=NCCc2c[nH]c3ccccc23)c2ccccc2)c(=O)n(C)c1=O,0,103,-31,102,4,6,.,.,.
Cc1ccccc1NC(=O)NCCN1CC1,-53,144*,-3,95,23,8,159,22,100
SMILES,HCV NS3 hel inh,MEKK2 WT-MEK5,FID counter,MEKK3 PB1 HTS,MEKK2 mut-MEK5,T cruzi repl,MEKK2wt confirm,MEKK2mut-MEK5,MEKK3 confirm
CC[n+]1c(SC)ccc2cc(OC)ccc21,2,108,2,175*,1,-1,107,5,103
CN(C)CCSCc1nnc2n1-c1ccc(Cl)cc1C(c1ccccc1Cl)=NC2,.,.,.,.,.,42,.,.,.
CCOC(=O)C1(c2ccccc2)CCN(CCC(C#N)(c2ccccc2)c2ccccc2)CC1,.,136*,.,101,6,40,132,27,103
O=C(O)C1Cc2ccccc2N2CCCC12 (centres undefined),-16,107,-6,100,7,-10,.,.,.
CCC(C)N1C(=O)/C(=C\c2cc3c4c(c2)CCCN4CCC3)C(=O)NC1=S (centres undefined),-9,6.0*[inhibitor],-29,76,-5,-14,58,-24,87
Cc1ccc(-n2c(C)cc(/C=C3/C(=O)NC(=O)N(C)C3=O)c2C)cc1,4,95,-17,87,0,4,.,.,.
COc1ccc(C(CC(=O)N2CCC3(CC2)OCCO3)NS(=O)(=O)c2ccc(C)cc2)cc1 (centres undefined),6,88,-28,78*[inhibitor],-11,0,102,7,105
COc1cc(OC)c2c(c1)O[C@@H](c1ccc(OC)c(OC)c1)[C@H](O)C2,5,94,-21,101,-7,2,.,.,.
OCCNc1c2c(nc3ccccc13)CCCC2,3,0.0*[inhibitor],4,0.0*[inhibitor],-42,7,104,-2,104
CCN(CC)c1ccc(/C=N/c2sc3c(c2C#N)C2CCN3CC2)c(O)c1,-3,96,2,109,92*,.,84,-22,93
